Calls of active or inactive are those of the source. The rule behind the calls is not given here.

Data on 5 compounds can be found in ChEMBL document CHEMBL4831495, “Discovery of novel BCR-ABL PROTACs based on the cereblon E3 ligase design, synthesis, and biological evaluation” (Eur J Med Chem, 2021).

Series [1] relates to K562. Nature of the series: Antiproliferative activity against human K562 cells assessed as cell growth inhibition measured after 48 hrs by CCK8 assay. In kind it is functional, cell-based. The following applies: K562, 48 h. The method in brief:
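Cells were seeded at 3000-20,000 per well and given 3-fold serial dilutions of compound in medium. After 2 days at 37 °C in 5% CO2, CCK-8 reagent was added for 2-4 h and absorbance was read at 450 nm.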
In general terms: Formazan colour is commonly taken as a measure of viable cells.

A short description of series [2]: Tmax in Wistar rat at 2 mg/kg, iv by LC-MS/MS analysis. In kind it is ADME, organism-based. The following applies: in vivo. The method in brief:
(§1)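 Single intravenous dose of 2 mg/kg into the femoral vein of female Wistar rats, given as a solution in NMP/PEG200 (1:9, v/v). Plasma was collected by sublingual vein bleeding at 0.083, 0.25, 0.5, 1, 2, 4, 6, 8, 12 and 24 h from one group of rats (n = 3). Samples were extracted and quantified by LC-MS/MS, LOQ 2.5 ng/mL.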

The nature of series [3]: MRT (0 to t) in Wistar rat at 2 mg/kg, iv by LC-MS/MS analysis. In kind it is ADME, organism-based. To be noted: in vivo. Put shortly:
as §1

Series [4] is described as follows: Half life in Wistar rat at 2 mg/kg, iv by LC-MS/MS analysis. In kind it is ADME, organism-based. The following applies: in vivo. The method in brief:
as §1

Series [5] in a line: AUC (0 to t) in Wistar rat at 2 mg/kg, iv by LC-MS/MS analysis. Further details: dose 2 mg/kg. In kind it is ADME, organism-based. To be noted: in vivo. The method in brief:
as §1

A short description of series [6]: Apparent volume of distribution during steady state in Wistar rat at 2 mg/kg, iv by LC-MS/MS analysis. The format is ADME, organism-based. To be noted: in vivo, read-out: Vdss. Put shortly:
as §1

A short description of series [7]: Cmax in Wistar rat at 2 mg/kg, iv by LC-MS/MS analysis. In kind it is ADME, organism-based. On the set-up: route intravenous, dose 2 mg/kg. To be noted: in vivo. The method in brief:
as §1

Series [8] concerns the target T1, Protein cereblon/Tyrosine-protein kinase ABL1/Breakpoint cluster region protein (Homo sapiens, UniProt P00519+P11274+Q96SW2). In words: PROTAC activity at CRBN/Bcr-Abl in human K562 cells assessed as degrading activity by Western blotting analysis. In kind it is cell-based. (In general: In western blotting, separated proteins are transferred to a membrane and probed.)
Target sequence in this assay (P00519 whole entry): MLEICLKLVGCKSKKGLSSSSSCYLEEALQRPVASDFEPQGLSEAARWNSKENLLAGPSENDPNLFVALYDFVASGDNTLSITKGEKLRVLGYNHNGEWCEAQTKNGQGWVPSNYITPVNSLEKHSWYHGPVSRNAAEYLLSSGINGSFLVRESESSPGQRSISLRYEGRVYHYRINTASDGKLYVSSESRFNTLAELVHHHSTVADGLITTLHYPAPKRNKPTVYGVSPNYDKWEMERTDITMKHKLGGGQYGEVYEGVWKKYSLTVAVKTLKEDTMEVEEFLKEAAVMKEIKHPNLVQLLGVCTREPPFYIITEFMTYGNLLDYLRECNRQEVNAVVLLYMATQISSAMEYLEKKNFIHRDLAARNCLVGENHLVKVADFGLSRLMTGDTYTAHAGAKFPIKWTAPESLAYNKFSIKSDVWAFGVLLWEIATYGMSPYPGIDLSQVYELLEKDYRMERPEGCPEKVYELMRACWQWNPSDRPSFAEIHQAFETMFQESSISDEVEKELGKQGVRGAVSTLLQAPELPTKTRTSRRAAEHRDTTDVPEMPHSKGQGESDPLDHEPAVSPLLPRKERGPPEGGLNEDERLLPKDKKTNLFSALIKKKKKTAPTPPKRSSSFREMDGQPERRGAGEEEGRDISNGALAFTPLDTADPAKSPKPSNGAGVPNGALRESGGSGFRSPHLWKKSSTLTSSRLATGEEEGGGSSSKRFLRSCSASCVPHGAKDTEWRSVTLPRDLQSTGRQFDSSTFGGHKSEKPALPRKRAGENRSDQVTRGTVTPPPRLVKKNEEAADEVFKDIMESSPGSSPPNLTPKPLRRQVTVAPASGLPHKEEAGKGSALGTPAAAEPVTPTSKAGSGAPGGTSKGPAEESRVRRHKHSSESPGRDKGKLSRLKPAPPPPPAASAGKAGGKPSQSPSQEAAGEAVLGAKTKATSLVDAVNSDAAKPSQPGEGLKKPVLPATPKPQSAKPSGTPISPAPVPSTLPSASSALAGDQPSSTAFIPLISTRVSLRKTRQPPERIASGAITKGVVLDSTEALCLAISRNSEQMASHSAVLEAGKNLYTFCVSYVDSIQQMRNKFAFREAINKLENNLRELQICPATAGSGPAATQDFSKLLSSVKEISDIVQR
Target sequence in this assay (P11274 whole entry): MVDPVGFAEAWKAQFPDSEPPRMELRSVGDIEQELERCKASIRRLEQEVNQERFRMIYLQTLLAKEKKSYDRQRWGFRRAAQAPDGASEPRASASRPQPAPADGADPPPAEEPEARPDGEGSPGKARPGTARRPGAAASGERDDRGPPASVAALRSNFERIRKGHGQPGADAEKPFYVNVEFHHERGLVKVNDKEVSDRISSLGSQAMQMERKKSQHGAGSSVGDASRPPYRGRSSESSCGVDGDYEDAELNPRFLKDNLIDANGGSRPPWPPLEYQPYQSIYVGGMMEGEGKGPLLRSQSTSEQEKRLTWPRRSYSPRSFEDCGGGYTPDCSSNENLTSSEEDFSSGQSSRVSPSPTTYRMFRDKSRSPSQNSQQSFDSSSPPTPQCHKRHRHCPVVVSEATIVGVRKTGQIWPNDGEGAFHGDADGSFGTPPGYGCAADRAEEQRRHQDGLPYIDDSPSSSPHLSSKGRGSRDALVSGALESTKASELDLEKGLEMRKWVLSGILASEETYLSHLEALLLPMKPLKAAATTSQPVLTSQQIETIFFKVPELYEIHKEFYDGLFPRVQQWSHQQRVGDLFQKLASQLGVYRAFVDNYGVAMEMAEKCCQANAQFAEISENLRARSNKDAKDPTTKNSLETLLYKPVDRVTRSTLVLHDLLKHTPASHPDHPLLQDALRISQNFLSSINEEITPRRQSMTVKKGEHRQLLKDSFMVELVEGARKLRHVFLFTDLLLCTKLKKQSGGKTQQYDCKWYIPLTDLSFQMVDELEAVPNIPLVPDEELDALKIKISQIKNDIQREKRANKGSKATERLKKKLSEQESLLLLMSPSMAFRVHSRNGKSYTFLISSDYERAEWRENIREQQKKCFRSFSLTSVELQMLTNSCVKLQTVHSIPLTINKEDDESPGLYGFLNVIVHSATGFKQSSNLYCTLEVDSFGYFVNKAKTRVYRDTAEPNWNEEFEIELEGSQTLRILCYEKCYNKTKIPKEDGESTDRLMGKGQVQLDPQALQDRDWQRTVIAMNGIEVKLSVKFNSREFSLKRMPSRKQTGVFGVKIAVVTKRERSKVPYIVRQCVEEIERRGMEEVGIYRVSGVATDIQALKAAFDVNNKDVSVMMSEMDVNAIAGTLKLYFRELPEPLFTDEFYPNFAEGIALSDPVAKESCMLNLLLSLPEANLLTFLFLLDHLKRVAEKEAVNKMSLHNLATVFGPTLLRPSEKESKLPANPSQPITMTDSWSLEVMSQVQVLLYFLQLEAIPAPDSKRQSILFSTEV
Target sequence in this assay (Q96SW2 whole entry): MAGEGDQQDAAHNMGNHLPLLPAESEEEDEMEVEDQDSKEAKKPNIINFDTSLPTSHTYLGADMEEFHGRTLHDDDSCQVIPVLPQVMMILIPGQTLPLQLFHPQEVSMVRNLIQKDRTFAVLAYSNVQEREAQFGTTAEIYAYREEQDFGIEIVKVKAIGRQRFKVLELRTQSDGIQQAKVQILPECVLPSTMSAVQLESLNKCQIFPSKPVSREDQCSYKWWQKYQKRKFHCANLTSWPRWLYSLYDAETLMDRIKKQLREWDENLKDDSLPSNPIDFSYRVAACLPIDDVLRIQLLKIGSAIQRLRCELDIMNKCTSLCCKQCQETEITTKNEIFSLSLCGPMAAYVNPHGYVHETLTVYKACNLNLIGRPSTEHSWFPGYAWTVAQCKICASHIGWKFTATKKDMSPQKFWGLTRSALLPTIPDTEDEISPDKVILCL

Series [9] is described as follows: Apparent volume of distribution during terminal state in Wistar rat at 2 mg/kg, iv by LC-MS/MS analysis. The format is ADME, organism-based. The following applies: in vivo, read-out: Vz. Put shortly:
as §1

Series [10] in a line: Clearance in Wistar rat at 2 mg/kg, iv by LC-MS/MS analysis. The following applies: in vivo. In kind it is ADME, organism-based. Put shortly: as §1
For series [11], the system named is K562. Nature of the series: Antitumor activity against human K562 cells xenografted in NOD-SCID mouse assessed as tumor growth inhibition at 5 mg/kg, po administered daily 10 days. To be noted: 240 h, read-out: TGI. For orientation: Xenograft models place foreign cells or tissue in a host animal.
Series [12] deals with Protein cereblon/Proto-oncogene tyrosine-protein kinase Src (Homo sapiens) (UniProt P12931+Q96SW2). Nature of the series: PROTAC activity at CRBN/Src in human K562 cells assessed as Src degrading activity by Western blotting analysis. In kind it is cell-based.
Sequence of Protein cereblon/Proto-oncogene tyrosine-protein kinase Src (Homo sapiens) (P12931 whole entry, looked up): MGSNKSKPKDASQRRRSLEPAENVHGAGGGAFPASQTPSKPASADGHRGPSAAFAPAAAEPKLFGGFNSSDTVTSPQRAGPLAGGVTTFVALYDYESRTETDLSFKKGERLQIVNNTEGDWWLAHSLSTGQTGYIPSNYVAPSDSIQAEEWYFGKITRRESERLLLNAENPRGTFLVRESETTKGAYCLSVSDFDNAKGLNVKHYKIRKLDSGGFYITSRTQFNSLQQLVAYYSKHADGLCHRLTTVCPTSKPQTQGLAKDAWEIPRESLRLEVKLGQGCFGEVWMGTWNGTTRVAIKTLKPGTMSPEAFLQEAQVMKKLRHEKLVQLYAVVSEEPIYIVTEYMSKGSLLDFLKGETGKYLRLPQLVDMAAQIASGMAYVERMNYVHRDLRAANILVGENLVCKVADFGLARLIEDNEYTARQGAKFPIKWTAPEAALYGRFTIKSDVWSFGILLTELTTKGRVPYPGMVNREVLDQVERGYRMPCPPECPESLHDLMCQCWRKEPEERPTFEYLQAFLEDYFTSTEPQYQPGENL
Sequence of Protein cereblon/Proto-oncogene tyrosine-protein kinase Src (Homo sapiens) (Q96SW2 whole entry, looked up): as the sequence (Q96SW2 whole entry) above
Series [13] has as its system Protein cereblon/Tyrosine-protein kinase ABL1/Breakpoint cluster region protein (Homo sapiens), P00519+P11274+Q96SW2 [V299L]. In words: PROTAC activity at CRBN/BCR-ABL V299L mutant in human K562 cells assessed as degradation by Western blot analysis relative to control. In kind it is cell-based. The method in brief:
(§2)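 Cells plated at 3 × 10^5 cells/mL and exposed to compounds at the indicated concentrations and times. Cells were then harvested, washed in cold PBS and lysed in 1× SDS buffer with protease inhibitor cocktail. Protein was quantified by detergent-compatible Bradford assay, and BCR-ABL was detected by Western blot with a c-ABL antibody.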

Series [14] has as its target Protein cereblon/Platelet-derived growth factor receptor beta (Homo sapiens) (UniProt P09619+Q96SW2). In words: PROTAC activity at CRBN/PDGFRbeta in human K562 cells assessed as PDGFRbeta degrading activity by Western blotting analysis. In kind it is cell-based.
Series [15] can be described thus: Toxicity in NOD-SCID mouse xenografted with human K562 cells assessed as reduction in body weight at 100 mg/kg, ip measured on day 10. The format is organism-based. To be noted: in vivo.
In series [16] the target is T1, Protein cereblon/Tyrosine-protein kinase ABL1/Breakpoint cluster region protein. Nature of the series: PROTAC activity at CRBN/Bcr-Abl in human K562 cells assessed as reduction in Bcr-Abl level at 30 nM preincubated with proteasome inhibitor MG132 for 2 hrs and measured after 8 hrs by Western blotting analysis. In kind it is cell-based. Put shortly:
(§3)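 K562 cells were pretreated for 2 h with MG132 ([…] as printed) or MLN4924 ([…] as printed), then exposed to degrader at 30 nM for 8 h. Cells were lysed in 1× SDS buffer with protease inhibitors, and protein was quantified by Bradford assay. BCR-ABL and c-ABL were detected by Western blot.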
Target sequence in this assay (P00519 whole entry, looked up): as the sequence (P00519 whole entry) above
Target sequence in this assay (P11274 whole entry, looked up): as the sequence (P11274 whole entry) above
Target sequence in this assay (Q96SW2 whole entry, looked up): as the sequence (Q96SW2 whole entry) above

For series [17] the target is unchanged. Nature of the series: PROTAC activity at CRBN/Bcr-Abl in human K562 cells assessed as reduction in CRLK level after 16 hrs by Western blotting analysis. In kind it is cell-based.
Target sequence in this assay (P00519 whole entry, looked up): as the sequence (P00519 whole entry) above
Target sequence in this assay (P11274 whole entry, looked up): as the sequence (P11274 whole entry) above
Target sequence in this assay (Q96SW2 whole entry, looked up): as the sequence (Q96SW2 whole entry) above
Series [18] shares this target. In words: PROTAC activity at CRBN/Bcr-Abl in human K562 cells assessed as reduction in C-Abl level at 30 nM preincubated with proteasome inhibitor MG132 for 2 hrs and measured after 8 hrs by Western blotting analysis. In kind it is cell-based. Put shortly: as §3
Target sequence in this assay (P00519 whole entry, looked up): as the sequence (P00519 whole entry) above
Target sequence in this assay (P11274 whole entry, looked up): as the sequence (P11274 whole entry) above
Target sequence in this assay (Q96SW2 whole entry, looked up): as the sequence (Q96SW2 whole entry) above
The subject of series [19] is K562. In words: Antitumor activity against human K562 cells xenografted in NOD-SCID mouse assessed as tumor growth inhibition at 10 mg/kg, ip administered daily 10 days. In kind it is functional. To be noted: 240 h, time 10 day, read-out: TGI. Put shortly: (§4)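 Mice carried K562-Luc xenografts, with 2 × 10^6 cells inoculated per mouse. Dosing began at a mean tumor volume of about 200 mm3. Drug in DMSO/PEG 400/40% hydroxypropyl-(1:3:6, vol/vol) was given ip once daily for 10 consecutive days at 1, 3 or 10 mg/kg. Calipers were used 2-3 times weekly, with V = L × W²/2, and TGI was calculated at day 10.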

The test system of series [20] is Protein cereblon/Tyrosine-protein kinase ABL1/Breakpoint cluster region protein (Homo sapiens), P00519+P11274+Q96SW2 [F317L]. Nature of the series: PROTAC activity at CRBN/BCR-ABL F317L mutant in human K562 cells assessed as degradation by Western blot analysis relative to control. In kind it is cell-based. The method in brief:
as §2

In series [21] the target is T1, Protein cereblon/Tyrosine-protein kinase ABL1/Breakpoint cluster region protein. Nature of the series: PROTAC activity at CRBN/Bcr-Abl in human K562 cells assessed as reduction in Bcr-Abl level at 30 nM by Western blotting analysis. The format is cell-based. The following applies: time 0-24 hrs.
Target sequence in this assay (P00519 whole entry, looked up): as the sequence (P00519 whole entry) above
Target sequence in this assay (P11274 whole entry, looked up): as the sequence (P11274 whole entry) above
Target sequence in this assay (Q96SW2 whole entry, looked up): as the sequence (Q96SW2 whole entry) above
In series [22] the test system is Protein cereblon/Tyrosine-protein kinase ABL1/Breakpoint cluster region protein (Homo sapiens), P00519+P11274+Q96SW2 [E255V]. Nature of the series: PROTAC activity at CRBN/BCR-ABL E255V mutant in human K562 cells assessed as degradation by Western blot analysis relative to control. The format is cell-based. The method in brief: as §2
In series [23] the target is T1, Protein cereblon/Tyrosine-protein kinase ABL1/Breakpoint cluster region protein. In words: PROTAC activity at CRBN/Bcr-Abl in human K562 cells assessed as reduction in STAT5 level after 16 hrs by Western blotting analysis. The format is cell-based. Put shortly:
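K562 cells were plated at 3 × 10^5 cells/mL and treated with graded concentrations for 16 h. Lysates in 1× SDS buffer with protease inhibitors were quantified by Bradford assay. Western blots were probed with antibodies against Stat5, phospho-Stat5 (Tyr694) and […], among others.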
Target sequence in this assay (P00519 whole entry, looked up): as the sequence (P00519 whole entry) above
Target sequence in this assay (P11274 whole entry, looked up): as the sequence (P11274 whole entry) above
Target sequence in this assay (Q96SW2 whole entry, looked up): as the sequence (Q96SW2 whole entry) above

The test system of series [24] is K562. Nature of the series: Antitumor activity against human K562 cells xenografted in NOD-SCID mouse assessed as tumor growth inhibition at 3 mg/kg, ip administered daily 10 days. The following applies: 240 h, time 10 day, read-out: TGI. In kind it is functional. Put shortly: as §4
Series [25] concerns K562. In words: Antitumor activity against human K562 cells xenografted in NOD-SCID mouse assessed as tumor growth inhibition at 1 mg/kg, ip administered daily 10 days. In kind it is functional. To be noted: 240 h, time 10 day, read-out: TGI. The method in brief:
as §4

Series [26] concerns the target T1, Protein cereblon/Tyrosine-protein kinase ABL1/Breakpoint cluster region protein. In words: PROTAC activity at CRBN/Bcr-Abl in human K562 cells assessed as reduction in Bcr-Abl level at 30 nM preincubated with NEDD8 inhibitor MLN4924 for 2 hrs and measured after 8 hrs by Western blotting analysis. The format is cell-based. Put shortly: as §3
Target sequence in this assay (P00519 whole entry, looked up): as the sequence (P00519 whole entry) above
Target sequence in this assay (P11274 whole entry, looked up): as the sequence (P11274 whole entry) above
Target sequence in this assay (Q96SW2 whole entry, looked up): as the sequence (Q96SW2 whole entry) above
Series [27] shares this target. In words: PROTAC activity at CRBN/Bcr-Abl in human K562 cells assessed as reduction in C-Abl level at 30 nM preincubated with NEDD8 inhibitor MLN4924 for 2 hrs and measured after 8 hrs by Western blotting analysis. The format is cell-based. Put shortly: as §3

In the case of `Cc1nc(Nc2ncc(C(=O)Nc3c(C)cccc3Cl)s2)cc(N2CCN(CCCCNc3cccc4c3C(=O)N(C3CCC(=O)NC3=O)C4=O)CC2)n1` (centres undefined), the IC50 (in general, the concentration that inhibits the measured activity by half) in the series on K562 [1] turned out to be 0.28 nM. Besides, in [2], the time of peak concentration (Tmax) (commonly the time from dosing to the highest level) is 4.8 min. Also, the MRT last (commonly the average time that molecules of a dose stay in the body) in [3] was 93 min. Besides, the half-life (as a rule, the time in which the quantity being followed falls by half) in series [4] is 116 min. The AUC(0-t) (in general, the area under the concentration-time curve up to a stated or last time point) in series [5] was 1330 ng·h/mL. In addition, the Vd in series [6] turned out to be 2.78 L/kg; in series [9], 4.02 L/kg. Further, in series [7], the Cmax (usually the highest concentration seen after dosing) came out at 1450 ng/mL. The DC50 (commonly the midpoint of the concentration-degradation curve) in [8] was determined as 2.7 nM. For the same compound, the clearance (commonly the rate of elimination divided by the concentration) in series [10] is 24.1 mL/min/kg.

Turning to `Cc1nc(Nc2ncc(C(=O)Nc3c(C)cccc3Cl)s2)cc(N2CCN(CCO)CC2)n1` [DASATINIB], the inhibition in vivo at 5 mg/kg with K562 [11] was 95.1%.

In the case of `Cc1nc(Nc2ncc(C(=O)Nc3c(C)cccc3Cl)s2)cc(N2CCN(C(=O)CCOCCOCCNc3cccc4c3C(=O)N(C3CCC(=O)NC3=O)C4=O)CC2)n1` (centres undefined), in the series on K562 [1], the IC50 came out at 8.05 nM. In series [2], the Tmax is 4.8 min. Further, in series [3], the MRT last was found to be 27 min. This compound also had a half-life in [4] of 37.2 min. In [5], this compound returned an AUC(0-t) of 496 ng·h/mL. The Vd worked out at 1.93 L/kg in [6] and 3.59 L/kg in series [9]. Also, in series [7], the Cmax is 1140 ng/mL. Also, the DC50 in series [8] is 17.5 nM. In series [10], this compound had a clearance of 67.1 mL/min/kg.

Take `Cc1nc(Nc2ncc(C(=O)Nc3c(C)cccc3Cl)s2)cc(N2CCN(CCSc3cccc4c3C(=O)N(C3CCC(=O)NC3=O)C4=O)CC2)n1` (centres undefined): the outcome in series [12] and in [14] was inactive. In addition, in the series with K562 [1], the IC50 amounted to 0.49 nM. Further, in series [2], the Tmax was found to be 4.8 min. In [3], this compound registered an MRT last of 120 min. In series [4], the half-life was 254 min. The same compound returned an AUC(0-t) in [5] of 926 ng·h/mL. Also, the result in [13], in series [20] and in [22] was Active. For the same compound, the Activity result in series [15] is listed as “Non-Toxic”. Further, the Vd in series [6] came out at 5.23 L/kg; in [9], 13 L/kg. Also, the inhibition result in series [16], in [17], in series [18], in series [21], in [23] and in [26] was “Active” each time. The inhibition entry in series [27] is “Active”. Besides, in the series with K562 [19], the inhibition in vivo at 10 mg/kg was determined as 98.8%. Also, the concentration in [7] peaked (Cmax) at 1500 ng/mL. The DC50 in [8] is 0.18 nM. Further, the inhibition in vivo at 3 mg/kg with K562 [24] was determined as 93.8%. Moreover, the inhibition in vivo at 1 mg/kg in the series with K562 [25] came to 78.9%. In [10], this compound showed a clearance of 35.7 mL/min/kg.

As for `Cc1nc(Nc2ncc(C(=O)Nc3c(C)cccc3Cl)s2)cc(N2CCN(C(=O)CSc3cccc4c3C(=O)N(C3CCC(=O)NC3=O)C4=O)CC2)n1` (centres undefined), in the series on K562 [1], the IC50 was found to be 3.2 nM. Further, the DC50 in series [8] was determined as 5.6 nM.
